Laboratory results as given in ChEMBL document CHEMBL1155041, “Discovery of N-(2-aminophenyl)-4-[(4-pyridin-3-ylpyrimidin-2-ylamino)methyl]benzamide (MGCD0103), an orally active histone deacetylase inhibitor” (J Med Chem, 2008).
Where a name gives a salt, the structure may show the parent alone. Calls of active or inactive are those of the source. The rule behind the calls is not given here.

Assays:
SW48 [1] = experiment: Antitumor activity against human SW48 cells xenografted in CD1 nude mouse at 120 mg/kg/day, po; format: functional; details: read-out: TGI
In short: (§1)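 Tumors were started from about 2 million cells injected sc into the flank of female CD-1 nude mice aged 8-10 weeks, then serially passaged at least three times. About 30 mg fragments were implanted sc under anesthesia. Dosing was oral, daily, as a solution in PBS acidified with 0.1 N HCl. Tumor volume and body weight were measured three times weekly for ≥2 weeks, with 6-8 animals per group and Student's t-test.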

SW48 [2] = experiment: Antitumor activity against human SW48 cells xenografted in CD1 nude mouse at 90 mg/kg/day, po; format: functional; details: read-out: TGI; in short: as §1
SW48 [3] = experiment: Antitumor activity against human SW48 cells xenografted in CD1 nude mouse at 60 mg/kg/day, po; format: functional; details: read-out: TGI; in short: as §1
HCT-116 [4] = experiment: Induction of apoptosis in HCT116 cells at 1 uM; format: functional, cell-based; details: Homo sapiens
In short: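 Apoptosis was measured in HCT116 cells with a cell-death detection ELISA (nucleosome release), read at 405 nm with a 490 nm reference. Scored positive/negative at 1 µM.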

[5] = Tmax in Sprague-Dawley rat at 2.5 to 50 mg/kg, po; format: ADME, organism-based; set-up: dose 2.5-50 mg/kg, route oral; details: in vivo
In short: (§2)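 Female CD-1 mice, female Sprague-Dawley rats and male beagle dogs were dosed iv or orally. Vehicles: mice, 0.05-0.1 N HCl in saline for both routes. Rats, 0.02-0.1 N HCl in saline iv; for po, HCl/saline with 0.5% HPMC and 0.01% Tween-80, or 0.5% CMC in 50 mM acetate pH 4.0. Dogs, HCl/saline with 40% PEG400 iv; for po, HCl/saline ±PEG400 or 0.5% hydroxyethylcellulose in pH 4.0 acetate. Plasma was collected over time and analyzed by LC-MS/MS.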

A-431 [6] = experiment: Antitumor activity against human A431 cells xenografted in CD1 nude mouse at 60 mg/kg/day, po; format: functional; details: read-out: TGI; in short: as §1
[7] = Oral bioavailability in Sprague-Dawley rat at 2.5 to 50 mg/kg; format: ADME, organism-based; details: in vivo
In short: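 Female Sprague-Dawley rats dosed iv 2.5-5 mg/kg in 0.02-0.1 N HCl/saline. Oral doses of 2.5-50 mg/kg were given either in 0.02-0.1 N HCl/saline with 0.5% HPMC and 0.01% Tween-80, or in 0.5% CMC in 50 mM acetate pH 4.0. Plasma sampled at various time points and analysed by HPLC-MS/MS.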

A549 [8] = experiment: Antitumor activity against human A549 cells xenografted in CD1 nude mouse at 60 mg/kg/day, po; format: functional; details: read-out: TGI; in short: as §1
Canis familiaris = experiment: Cmax in Beagle dog at 7 to 30 mg/kg, po; format: ADME, organism-based, Canis lupus familiaris; set-up: dose 7-30 mg/kg, route oral; details: in vivo; in short: as §2
[9] = Half life in Sprague-Dawley rat at 2.5 to 5 mg/kg, iv; format: ADME, organism-based; set-up: dose 2.5-5 mg/kg, route intravenous; details: in vivo; in short: as §2
Mus musculus [10] = experiment: Cmax in CD1 mouse at 2.5 to 15 mg/kg, po; format: ADME, organism-based; set-up: dose 2.5-15 mg/kg, route oral; details: in vivo; in short: as §2
Mus musculus [11] = experiment: Volume of distribution in CD1 mouse at 2.5 to 15 mg/kg, iv and po; format: ADME, organism-based; set-up: dose 2.5-15 mg/kg, route oral; details: in vivo; in short: as §2
[12] = Tmax in CD1 mouse at 2.5 to 15 mg/kg, po; format: ADME, organism-based; set-up: dose 2.5-15 mg/kg, route oral; details: in vivo; in short: as §2
[13] = Volume of distribution at steady state in Sprague-Dawley rat at 2.5 to 5 mg/kg, iv and 2.5 to 50 mg/kg, po; format: ADME, organism-based; details: in vivo, read-out: Vdss; in short: as §2
A-431 [14] = experiment: Antitumor activity against human A431 cells xenografted in CD1 nude mouse at 90 mg/kg/day, po; format: functional; details: read-out: TGI; in short: as §1
[15] = Clearance in Sprague-Dawley rat at 2.5 to 5 mg/kg, iv and 2.5 to 50 mg/kg, po; format: ADME, organism-based; details: in vivo; in short: as §2
Histone deacetylase 11 = target: T1, Histone deacetylase 11 (Homo sapiens, UniProt Q96DB2); experiment: Inhibition of human recombinant HDAC11 homogeneous fluorescence release assay
T1 sequence (Q96DB2 whole entry): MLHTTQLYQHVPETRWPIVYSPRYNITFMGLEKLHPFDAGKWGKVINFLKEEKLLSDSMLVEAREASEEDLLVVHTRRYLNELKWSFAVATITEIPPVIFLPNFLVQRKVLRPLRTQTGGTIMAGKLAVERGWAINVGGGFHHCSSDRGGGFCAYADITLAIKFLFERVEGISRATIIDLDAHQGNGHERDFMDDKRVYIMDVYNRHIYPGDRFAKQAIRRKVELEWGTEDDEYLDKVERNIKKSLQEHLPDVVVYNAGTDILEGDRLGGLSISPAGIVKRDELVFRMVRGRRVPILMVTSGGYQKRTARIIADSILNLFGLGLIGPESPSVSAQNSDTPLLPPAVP
In short: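 Boc-Lys(ε-Ac)-AMC substrate then added at 37 °C, with isotype-specific substrate level and time. Trypsin 20 min at RT releases fluorophore, read ex 360/em 470 nm. IC50 from dose-response curves, 6-21 independent experiments.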

[16] = Oral bioavailability in CD1 mouse at 2.5 to 15 mg/kg; format: ADME, organism-based; details: in vivo
In short: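 Female CD-1 mice dosed iv 2.5-15 mg/kg and orally 2.5-15 mg/kg. Both routes used 0.05-0.1 N HCl in saline. Plasma collected at various time points and analysed by HPLC-MS/MS. Bioavailability taken from oral versus iv exposure.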

[17] = Clearance in Beagle dog at 10 mg/kg, iv and 7 to 30 mg/kg, po; format: ADME, organism-based, Canis lupus familiaris; details: in vivo; in short: as §2
DU-145 [18] = experiment: Antitumor activity against human DU145 cells xenografted in CD1 nude mouse at 70 mg/kg/day, po; format: functional; details: read-out: TGI; in short: as §1
HMEC = experiment: Antiproliferative activity against HMEC after 72 hrs by MTT assay; format: functional, cell-based; details: Homo sapiens
In short: (§3)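 Cells (HMEC from a commercial source, others from ATCC) cultured per vendor instructions, exposed to a range of concentrations for 72 h at 37 °C, 5% CO2. MTT at 0.5 mg/mL final for 4 h, then DMF/SDS solubilization overnight, absorbance at 570 nm with 630 nm reference. OD converted to cell number via a growth curve. IC50 is the concentration giving 50% of DMSO-control cell number. At least three independent experiments.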

DU-145 [19] = experiment: Antiproliferative activity against human Du145 cells after 72 hrs by MTT assay; format: functional, cell-based; details: DU-145, 72 h; in short: as §3
[20] = Half life in Beagle dog at 10 mg/kg, iv; format: ADME, organism-based, Canis lupus familiaris; set-up: dose 10 mg/kg, route intravenous; details: in vivo; in short: as §2
[21] = Tmax in Beagle dog at 7 to 30 mg/kg, po; format: ADME, organism-based, Canis lupus familiaris; set-up: dose 7-30 mg/kg, route oral; details: in vivo; in short: as §2
[22] = Half life in CD1 mouse at 2.5 to 15 mg/kg, iv; format: ADME, organism-based; set-up: dose 2.5-15 mg/kg, route intravenous; details: in vivo; in short: as §2
T-24 = experiment: Induction of H3 histone acetylation in human T24 cells relative to MS275; format: functional, cell-based
In short: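 Histones were acid-extracted (H2SO4, then acetone precipitation) from treated cells. In the ELISA, 2 µg of histones went onto anti-histone-coated plates and were probed with anti-acetyl-H3 (1:1000). Signal was normalized to total H3 measured on 0.5 µg with anti-H3.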

Rattus norvegicus = experiment: Cmax in Sprague-Dawley rat at 2.5 to 50 mg/kg, po; format: ADME, organism-based; set-up: dose 2.5-50 mg/kg, route oral; details: in vivo; in short: as §2
A549 [23] = experiment: Antiproliferative activity against human A549 cells after 72 hrs by MTT assay; details: A549, 72 h
A549 [24] = experiment: Antitumor activity against human A549 cells xenografted in CD1 nude mouse at 40 mg/kg/day, po; format: functional; details: read-out: TGI; in short: as §1
HCT-116 [25] = experiment: Cell cycle arrest in human HCT116 cells assessed as accumulation at G2/M phase; format: functional, cell-based
In short: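 Cells treated for 16 h, fixed in 70% ethanol at -20 °C, RNase-treated and stained with propidium iodide (50 µg/mL). DNA content measured by flow cytometry to score G2/M accumulation. EC50 derived.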

[26] = Volume of distribution at steady state in Beagle dog at 10 mg/kg, iv and 7 to 30 mg/kg, po; format: ADME, organism-based, Canis lupus familiaris; details: in vivo, read-out: Vdss; in short: as §2
[27] = Oral bioavailability in Beagle dog at 7 to 30 mg/kg; format: ADME, organism-based, Canis lupus familiaris; details: in vivo; in short: as §2
DU-145 [28] = experiment: Antitumor activity against human DU145 cells xenografted in CD1 nude mouse at 80 mg/kg; format: functional; details: read-out: TGI; in short: as §1
DU-145 [29] = experiment: Antitumor activity against human DU145 cells xenografted in CD1 nude mouse at 40 mg/kg/day, po; format: functional; details: read-out: TGI; in short: as §1
HCT-116 [30] = experiment: Antiproliferative activity against human HCT116 cells after 72 hrs by MTT assay; details: HCT-116, 72 h
HCT-116 [31] = experiment: Induction of p21cip/waf1 protein expression in human HCT116 cells relative to MS275; format: functional, cell-based

## Nc1ccccc1NC(=O)c1ccc(CNc2nccc(-c3cccnc3)n2)cc1 [MOCETINOSTAT DIHYDROBROMIDE]
SW48 [1]
  inhibition in vivo at 120 mg/kg/day: 93%
SW48 [2]
  inhibition in vivo at 90 mg/kg/day: 70%
SW48 [3]
  inhibition in vivo at 60 mg/kg/day: 64%

## Nc1ccccc1NC(=O)c1ccc(CNc2nccc(-c3cccnc3)n2)cc1
HCT-116 [4]
  Activity: Active

## Nc1ccccc1NC(=O)c1ccc(CNc2nccc(-c3cccnc3)n2)cc1 [MOCETINOSTAT]
[5]
  Tmax: 35.4 min
A-431 [6]
  inhibition in vivo at 60 mg/kg/day: 30%
[7]
  bioavailability: 47%
A549 [8]
  inhibition in vivo at 60 mg/kg/day: 73%
Canis familiaris
  Cmax normalised: 0.0029 µM/mg/kg
[9]
  half-life: 42 min
Mus musculus [10]
  Cmax normalised: 0.086 µM/mg/kg
Mus musculus [11]
  Vdss: 0.35 L/kg
[12]
  Tmax: 15 min
[13]
  Vd: 0.91 L/kg
A-431 [14]
  inhibition in vivo at 90 mg/kg/day: 64%
[15]
  clearance: 28.3 mL/min/kg
Histone deacetylase 11
  IC50: 590 nM
[16]
  bioavailability: 12%
[17]
  clearance: 33.3 mL/min/kg
DU-145 [18]
  inhibition in vivo at 70 mg/kg/day: 47%
HMEC
  IC50: 20000 nM
DU-145 [19]
  IC50: 670 nM
[20]
  half-life: 78 min
[21]
  Tmax: 17.4 min
[22]
  half-life: 36 min
T-24
  EC50: 1380 nM
Rattus norvegicus
  Cmax normalised: 0.3 µM/mg/kg
A549 [23]
  IC50: 900 nM
A549 [24]
  inhibition in vivo at 40 mg/kg/day: 56%
HCT-116 [25]
  EC50: < 1000 nM
[26]
  Vd: 0.8 L/kg
[27]
  bioavailability: 1%
DU-145 [28]
  inhibition in vivo at 80 mg/kg: 82%
DU-145 [29]
  inhibition in vivo at 40 mg/kg/day: 4%
HCT-116 [30]
  IC50: 290 nM
HCT-116 [31]
  EC50: 450 nM
